Assays:
Format in all cases: functional, cell-based
MCF7 = assay: Antiproliferative activity against human MCF7 cells after 24 hrs by trypan blue exclusion assay; conditions: MCF7, 24 h
Outline: (§1)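 Cells from ATCC. MCF-7 and MDA-231 grown in DMEM with 10% FBS and 1% L-glutamine; A549 and H460 in RPMI 1640 with glutamine, glucose, HEPES, sodium pyruvate and 10% FBS; all at 37 °C, 5% CO2. Treated 24 h at 1, 5, 10, 20 and 40 µM, with DMSO vehicle control. Viability by trypan blue dye exclusion, mean ± SD of four wells.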

NCI-H460 = assay: Antiproliferative activity against human H460 cells after 24 hrs by trypan blue exclusion assay; conditions: NCI-H460, 24 h; outline: as §1
[1] = Antiproliferative activity against human MDA231 cells after 24 hrs by trypan blue exclusion assay; conditions: MDA-MB-231, 24 h; outline: as §1
A549 = assay: Antiproliferative activity against human A549 cells after 24 hrs by trypan blue exclusion assay; conditions: A549, 24 h; outline: as §1

| SMILES | IC50 (MCF7) [µM] | IC50 (NCI-H460) [µM] | IC50 [1] [µM] | IC50 (A549) [µM] |
| --- | --- | --- | --- | --- |
| O=C1NC(=O)/C(=C/c2cn(Cc3ccc([N+](=O)[O-])cc3)c3ccccc23)N1 | 10.9 | > 40 | 23.3 | > 40 |
| O=C1NC(=O)/C(=C/c2cn(Cc3ccc(F)cc3)c3ccccc23)N1 | 22.3 | 16.3 | 32.8 | 27.8 |
| O=C1NC(=O)/C(=C/c2cn(Cc3ccc(Cl)cc3)c3ccccc23)N1 | 21.4 | 25.4 | 25.3 | 25.4 |
| COc1ccc(Cn2cc(/C=C3\NC(=O)NC3=O)c3cc(Br)ccc32)cc1 | 16.4 | 22.3 | 23.2 | 25.2 |
| O=C1NC(=O)/C(=C/c2cn(Cc3ccccc3)c3ccc(Cl)cc23)N1 | 9.2 | 26.9 | 18 | 29.7 |
| Cc1ccc(Cn2cc(/C=C3\NC(=O)NC3=O)c3ccccc32)cc1 | 20.2 | 26.1 | 22.1 | 34.8 |
| O=c1[nH]cc(F)c(=O)[nH]1 [FLUOROURACIL] | 15.2 | 2.7 | 3.5 | 5.4 |
| COC(=O)c1ccc(Cn2cc(/C=C3\NC(=O)NC3=O)c3ccccc32)cc1 | 15.4 | 30.8 | 18.4 | > 40 |
| COc1ccc2c(c1)c(/C=C1\NC(=O)NC1=O)cn2Cc1ccccc1 | 7.2 | 28.4 | 7 | > 40 |
| O=C1NC(=O)/C(=C/c2cn(Cc3ccccc3)c3ccccc23)N1 | 27.3 | 14.2 | 15.7 | > 40 |
| Cc1ccc2c(c1)c(/C=C1\NC(=O)NC1=O)cn2Cc1ccccc1 | 5.2 | 14.6 | 20.1 | 27.7 |
| O=C1NC(=O)/C(=C/c2cn(Cc3ccccc3)c3ccc(Br)cc23)N1 | 7.6 | > 40 | 12.4 | > 40 |
| O=C1NC(=O)/C(=C/c2cn(Cc3ccccc3Br)c3ccccc23)N1 | 4.4 | 16.9 | 21.8 | 39.5 |
| N#Cc1ccc(Cn2cc(/C=C3\NC(=O)NC3=O)c3ccccc32)cc1 | 14.1 | 19.1 | 17.6 | > 40 |

Source: ChEMBL document CHEMBL1157127, “Aplysinopsin analogs: Synthesis and anti-proliferative activity of substituted (Z)-5-(N-benzylindol-3-ylmethylene)imidazolidine-2,4-diones” (Bioorg Med Chem, 2010)
